Experimental data reported in ChEMBL document CHEMBL4396890, “Synthesis, Biological Evaluation, Structure-Activity Relationship, and Mechanism of Action Studies of Quinoline-Metronidazole Derivatives Against Experimental Visceral Leishmaniasis” (J Med Chem, 2019).
Activity calls are given as the source filed them. The calls are words filed in the database; no cut-off is given here.

What was measured:
Leishmania donovani [1] = test: Antileishmanial activity against Leishmania donovani MHOM/IN/80/Dd8 amastigotes harboring luciferase reporter gene infected in mouse J774 cells assessed as stimulation of host immunity by measuring change in IL10 level at 50 uM after 48 hrs by ELISA; type: functional, organism-based
Procedure, shortened: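 Infected J774 macrophages (24 h infection) were treated with 50 μM compound for 48 h. Culture supernatants were assayed by ELISA for TNF-α and IL-12 (Th1) and for TGF-β and IL-10 (Th2), compared with infected untreated cells.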

Leishmania donovani [2] = test: Induction of apoptosis in Leishmania donovani MHOM/IN/80/Dd8 promastigotes assessed as increase in meta-caspase activity at 50 uM using BOC-GRR-AMC as substrate preincubated for 1 hr followed by substrate addition and measured after 2 hrs in presence of meta-caspase inhibitor antipain by fluorometric assay; type: functional, organism-based
Procedure, shortened: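 Log-phase promastigotes were pretreated for 1 h with antipain (1 μM) or zVAD-fmk (100 μM), then exposed to 50 μM compound or 0.1% DMSO. Metacaspase activity in lysates was read with fluorogenic BOC-GRR-AMC and expressed as RFU per mg protein.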

Leishmania donovani [3] = test: Antileishmanial activity against Leishmania donovani MHOM/IN/80/Dd8 promastigotes infected in BALB/c mouse assessed as reduction in parasite load in spleen at 25 mg/kg, ip administered once daily for 5 days measured 7 days post dose by giemsa staining-based assay relative to control; type: functional; set-up: scale not given: the % may be the effect or the level left
Procedure, shortened: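 Hamster-passaged strain was transformed to promastigotes. Stationary-phase cells (2 × 10^7 in 0.2 mL PBS) were injected into the tail vein of BALB/c mice. From day 15 post-infection, mice received compound ip in 8% DMSO in PBS for 5 consecutive days, 5 mice per group. Mice were killed day 7 post-treatment. Liver and spleen burden was read from Giemsa-stained stamp smears as LDU.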

Leishmania donovani [4] = test: Induction of mitochondrial membrane disruption in Leishmania donovani MHOM/IN/80/Dd8 promastigotes assessed as reduction in intracellular ATP level at 50 uM measured after 6 to 48 hrs by luciferase-based assay relative to control; type: functional
Procedure, shortened: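 Promastigotes were incubated with 0.1% DMSO or 50 μM compound for 6−48 h. Cytosolic ATP was quantified by bioluminescence assay. At least 3 independent experiments in duplicate.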

Leishmania donovani [5] = test: Induction of apoptosis in Leishmania donovani MHOM/IN/80/Dd8 promastigotes assessed as late apoptotic cells at 50 uM measured after 12 hrs by Annexin V-FITC/propidium iodide staining based assay (reference value: 0.46%); type: functional
Leishmania donovani [6] = test: Induction of apoptosis in Leishmania donovani MHOM/IN/80/Dd8 promastigotes assessed as late apoptotic cells at 50 uM measured after 48 hrs by Annexin V-FITC/propidium iodide staining based assay (reference value: 0.02%); type: functional
Leishmania donovani [7] = test: Induction of mitochondrial potential loss in Leishmania donovani MHOM/IN/80/Dd8 promastigotes assessed as shift in red to green fluorescence at 50 uM after 6 hrs by JC1 dye-based flow cytometry (reference value: 7.37%); type: functional
Procedure, shortened: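 Exponential-phase promastigotes were incubated with 50 μM compound for 6−48 h, or 0.1% DMSO vehicle. CCCP (50 μM) served as positive control. After JC-1 staining, the red-to-green fluorescence shift was measured by flow cytometry.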

Leishmania donovani [8] = test: Induction of plasma membrane permeabilization in Leishmania donovani MHOM/IN/80/Dd8 promastigotes assessed as non specific pore formation at MIC measured after 4 hrs by sytox green dye based flow cytometry; type: functional, organism-based
[9] = Cmax in BALB/c mouse at 50 mg/kg, po administered via gavage by LC-MS/MS analysis; type: ADME, organism-based; set-up: dose 50 mg/kg, route oral; settings: in vivo
[10] = Elimination rate constant in BALB/c mouse at 50 mg/kg, po administered via gavage by LC-MS/MS analysis; type: ADME, organism-based; settings: in vivo

Question: For `Cc1cc(-c2ccc(OCCn3c([N+](=O)[O-])cnc3C)cc2)nc2ccccc12`, which Activity (Leishmania donovani [1]) is on record?
Answer: inactive

Question: What about the inhibition (Leishmania donovani [2]) of the same molecule?
Answer: inactive

Question: What about the Activity (Leishmania donovani [3]) of the same molecule?
Answer: >62%

Question: And the Imax (Leishmania donovani [4])?
Answer: >67%

Question: And the Activity (Leishmania donovani [5])?
Answer: 20.59%

Question: And the Activity (Leishmania donovani [6])?
Answer: 0.41%

Question: What about the Activity (Leishmania donovani [7]) of the same molecule?
Answer: 23.15%

Question: And the Activity (Leishmania donovani [8])?
Answer: inactive

Question: What about the Cmax [9] of the same molecule?
Answer: 6860 ng/mL

Question: What about the k el [10] of the same molecule?
Answer: 4.72e-05 s⁻¹
